According to article PMC4297623 (Nature, 2011):
Like-named read-outs stand apart in the source and are kept apart here. Each block holds one molecule with its values, some of them ahead of it.

Key:
[1] = test system: RS11846 cells; assay: Transwell migration of RS11846 cells; type: cell-based; conditions: transwell assay
[2] = test system: EBV-infected human B cell line; assay: Transwell migration of EBV-infected B cells; type: cell-based; conditions: transwell assay; bell shaped activity curve
In short: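 Transwell chemotaxis of an EBV-infected human B cell line toward oxysterol test compounds in the lower chamber. Samples run in duplicate.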

[3] = test system: Parental cells lacking the EBI2 receptor; assay: Calcium mobilization in parental cell line lacking EBI2; type: cell-based; conditions: parental cell line without EBI2
[4] = test system: EBI2 expressing cell line (M12); assay: Migration bioassay with EBI2 expressing reporter cell line; type: cell-based; conditions: attraction of EBI2 expressing cell line (Fig. S8c)
In short: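 Chemoattraction bioassay: M12 reporter cells, with or without EBI2, exposed to the oxysterol ligand; read-out is migration of cells toward it. The same assay was also run on spleen and lymph node tissue extracts from wild-type and Ch25h-deficient mice.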

[5] = test system: 31 different GPCRs; assay: Panel of GPCR assays; type: cell-based
[6] = test system: bone marrow-derived dendritic cells; assay: Transwell migration of bone marrow-derived dendritic cells; type: cell-based, mice; conditions: transwell assay
In short: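 Dendritic cells derived from the bone marrow of wild-type and Ebi2(−/−) mice, tested side by side for transwell migration toward oxysterol test compounds. Samples run in quadruplicate.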

[7] = test system: 8 different nuclear hormone receptors including LXR; assay: Panel of reporter gene assays against nuclear hormone receptors; type: cell-based; conditions: 8 nuclear hormone receptors including LXR
[8] = biological target: T1, EBI2 (Homo sapiens, UniProt P32249); assay: Calcium mobilization; type: cell-based
[9] = biological target: T1, EBI2; assay: Radioligand binding to membranes from EBI2 expressing CHO cells
[10] = biological target: T1, EBI2; assay: GTPγ35S binding functional assay; type: biochemical
[11] = test system: Membranes from parental cells lacking EBI2 receptor; assay: Radioligand binding to membranes from parental cells lacking EBI2; conditions: data not shown
[12] = biological target: T1, EBI2; type: cell-based
[13] = read-out: Ca^2+ Fluorescence EC50, FLIPR, CHO cells stably expressing EBI2, n = 3-4, ± standard deviation
[14] = read-out: [^3H]-7α, 25-OHC Binding IC50, displacement of 10 nM 3H-7α, 25-OHC from membranes of EBI2 expressing CHO cells, n = 3-4, ± standard deviation
[15] = read-out: GTPγ^35S Binding EC50, n = 3-4, ± standard deviation

T1 sequence (P32249 whole entry): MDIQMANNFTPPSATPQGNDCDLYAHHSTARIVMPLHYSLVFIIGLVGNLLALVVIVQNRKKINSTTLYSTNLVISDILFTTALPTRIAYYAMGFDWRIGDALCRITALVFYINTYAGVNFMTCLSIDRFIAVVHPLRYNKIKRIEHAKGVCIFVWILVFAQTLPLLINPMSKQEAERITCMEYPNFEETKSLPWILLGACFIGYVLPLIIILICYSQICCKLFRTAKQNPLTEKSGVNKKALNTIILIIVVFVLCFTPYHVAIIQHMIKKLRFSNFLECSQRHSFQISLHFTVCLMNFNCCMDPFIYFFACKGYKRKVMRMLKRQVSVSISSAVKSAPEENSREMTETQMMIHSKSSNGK

Molecule: C[C@H](CCCC(C)(C)O)[C@H]1CC[C@H]2[C@@H]3[C@H](O)C=C4C[C@@H](O)CC[C@]4(C)[C@H]3CC[C@]12C [7α, 25-OHC, 5-cholesten-3β, 7α, 25-triol]
chemoattraction of RS11846 cells ([1]; bell shaped activity curve): can potently attract
chemoattraction of EBV-infected B cells [2]: can potently attract
calcium response of parental cells lacking EBI2 [3]: did not respond
sensitivity of bioassay [4]: subnanomolar sensitivity
interaction with other GPCRs [5]: In none of these assays did we see a significant interaction
migration of BMDC from wild type and Ebi2(−/−) animals [6]: only wild type cells migrate
interaction with nuclear hormone receptors [7]: In none of these assays did we see a significant interaction
EC50 [8]: 2 ± 2 nM

specific binding of radioligand to EBI2 membranes ([9]; EBI2 membranes): no specific binding
Molecule: [3H]C1(O)C=C2CC(O)CCC2(C)C2CCC3(C)C(C(C)CCCC(C)(C)O)CCC3C21 (stereo not drawn) [[^3H]-7β, 25-OHC]

EC50 [8, 13]: 3030 ± 2640 nM
IC50 [9, 14]: > 10000 nM
EC50 [10, 15]: 727 ± 232 nM
Molecule: C[C@H](CCCC(C)(C)O)[C@H]1CC[C@H]2[C@@H]3CC=C4C[C@@H](O)CC[C@]4(C)[C@H]3CC[C@]12C [25-OHC]

Molecule: [3H]C1(O)C=C2CC(O)CCC2(C)C2CCC3(C)C(C(C)CCCC(C)(C)O)CCC3C21 (stereo not drawn) [[^3H]-7α, 25-OHC]
binding of radioligand to membranes from parental cells [11]: did not bind

EC50 [8, 13]: 310 ± 261 nM
IC50 [9, 14]: > 10000 nM
EC50 [10, 15]: 125 ± 66 nM
Molecule: C[C@@H](CO)CCC[C@@H](C)[C@H]1CC[C@H]2[C@@H]3[C@@H](O)C=C4C[C@@H](O)CC[C@]4(C)[C@H]3CC[C@]12C [7β, 27-OHC]

EC50 [8]: > 10000 nM
IC50 [9]: > 10000 nM
EC50 [10]: > 10000 nM
Molecule: CC(C)CCC[C@@H](C)[C@H]1CC[C@H]2[C@@H]3CC=C4C[C@@H](O)CC[C@]4(C)[C@H]3CC[C@]12C [cholesterol]

Molecule: pertussis toxin
effect on oxysterol-mediated attraction of RS11846 cells ([1]; presence of pertussis toxin): could be blocked

activation of EBI2 ([12]; initial test of candidates (Fig. S3)): did not activate EBI2
Molecule: CO[C@H]1C=C2C[C@@H](O)CC[C@]2(C)[C@H]2CC[C@]3(C)[C@@H]([C@H](C)CCCC(C)C)CC[C@H]3[C@H]12 [7-methoxy derivate of 7β-OHC]

EC50 [8, 13]: 5 ± 4 nM
IC50 [9, 14]: 362 ± 32 nM
EC50 [10, 15]: 5 ± 2 nM
Molecule: C[C@@H](CO)CCC[C@@H](C)[C@H]1CC[C@H]2[C@@H]3[C@H](O)C=C4C[C@@H](O)CC[C@]4(C)[C@H]3CC[C@]12C [7α, 27-OHC]
interaction with other GPCRs [5]: In none of these assays did we see a significant interaction
interaction with nuclear hormone receptors [7]: In none of these assays did we see a significant interaction

Molecule: C[C@H](CCCC(C)(C)O)[C@H]1CC[C@H]2[C@@H]3[C@@H](O)C=C4C[C@@H](O)CC[C@]4(C)[C@H]3CC[C@]12C [7β, 25-OHC, cholest-5-ene-3β, 7β, 25-triol]
EC50 [12]: ~50 nM
